# Calls of active or inactive are those of the source. The calls are words filed in the database; no cut-off is given here.
# Key:
# [1] = system: Human alphaherpesvirus 2; experiment: Antiherpetic activity against HSV2 at 0.5 mg/ml by MTT assay; type: functional
# In short: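 Activity against HSV2 was assayed by a previously reported procedure. The initial concentration of test samples and of the acyclovir positive control was 0.5 mg/mL, and samples were tested at several concentration levels. Each level had four independent experiments. The end-point was an MTT assay read as optical density.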
# [2] = system: Human alphaherpesvirus 2; experiment: Antiherpetic activity against HSV2 at 0.25 mg/ml by MTT assay; type: functional
# In short: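 Anti-HSV2 test run by a previously reported method. Samples started at an initial concentration of 0.25 mg/mL and were assayed at several concentration levels. Four independent experiments were run at each level. Acyclovir was the positive control. The read-out was an MTT assay, with optical density measured on a multimode plate reader.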
SMILES,inhibition [1],inhibition at 250 µg/mL [2],inhibition at 500 µg/mL [1]
CC(=O)OC[C@]12[C@H](OC(C)=O)[C@H](OC(C)=O)[C@@H]3[C@@H](O)[C@@]14O[C@@]3(C)COC(=O)c1cccnc1C(C)C(C)C(=O)O[C@@H]([C@H](OC(C)=O)[C@@H]2OC(C)=O)[C@]4(C)O (stereo not given in full),inactive,–,–
CC1(C)O[C@]23[C@H](OC(=O)c4cccnc4)[C@H]1C[C@H](OC(=O)/C=C/c1ccccc1)[C@]2(C)[C@@H](OC(=O)c1ccccc1)CC[C@]3(C)O,inactive,–,–
CC(=O)OC[C@]12[C@H](OC(C)=O)[C@H](OC(=O)c3ccccc3)[C@@H]3[C@@H](O)[C@@]14O[C@@]3(C)COC(=O)c1cccnc1CC[C@H](C)C(=O)O[C@@H]([C@H](OC(C)=O)[C@@H]2OC(C)=O)[C@]4(C)O,inactive,–,–
CC(=O)OC[C@]12[C@H](OC(C)=O)[C@H](OC(C)=O)[C@@H]3[C@@H](OC(C)=O)[C@@]14O[C@@]3(C)COC(=O)c1cccnc1CCC(C)C(=O)O[C@@H]([C@H](OC(=O)c1ccco1)[C@@H]2OC(C)=O)[C@]4(C)O (stereo not given in full),inactive,–,–
CC(=O)OC[C@]12[C@H](OC(C)=O)[C@H](OC(C)=O)[C@@H]3[C@@H](OC(C)=O)[C@@]14O[C@@]3(C)COC(=O)c1cccnc1CCC(C)(OC(C)=O)C(=O)O[C@@H]([C@H](OC(=O)c1ccoc1)[C@@H]2OC(C)=O)[C@]4(C)O (stereo not given in full),inactive,–,–
CC1(C)O[C@]23[C@H](OC(=O)c4cccnc4)[C@H]1C[C@H](OC(=O)c1ccccc1)[C@]2(C)[C@@H](OC(=O)c1ccccc1)CC[C@]3(C)O [REGELIDINE],–,31.7%,–
CC(=O)OC[C@]12[C@H](OC(C)=O)[C@H](OC(C)=O)[C@@H]3[C@@H](OC(=O)c4ccccc4)[C@@]14O[C@@]3(C)COC(=O)c1cccnc1C(C)C(C)C(=O)O[C@@H]([C@H](OC(C)=O)[C@@H]2OC(=O)c1ccccc1)[C@]4(C)O (stereo not given in full),inactive,–,–
CC(=O)OC[C@]12[C@H](OC(C)=O)[C@H](OC(C)=O)[C@@H]3[C@@H](OC(C)=O)[C@@]14O[C@@]3(C)COC(=O)c1cccnc1CCC(C)(O)C(=O)O[C@@H]([C@H](OC(=O)c1ccccc1)[C@@H]2OC(C)=O)[C@]4(C)O (stereo not given in full),inactive,–,–
CC(=O)OC[C@]12[C@H](OC(C)=O)[C@H](OC(C)=O)[C@@H]3[C@@H](OC(C)=O)[C@@]14O[C@@]3(C)COC(=O)c1cccnc1CCC(C)C(=O)O[C@@H]([C@H](OC(=O)c1ccccc1)[C@@H]2OC(C)=O)[C@]4(C)O (stereo not given in full),inactive,–,–
CC(=O)OC[C@]12[C@H](OC(C)=O)[C@H](OC(C)=O)[C@@H]3[C@@H](OC(C)=O)[C@@]14O[C@@]3(C)COC(=O)c1cccnc1CCC(C)(O)C(=O)O[C@@H]([C@H](O)[C@@H]2OC(C)=O)[C@]4(C)O (stereo not given in full),inactive,–,–
CC(=O)OC[C@]12[C@H](OC(C)=O)[C@H](OC(C)=O)[C@@H]3[C@@H](OC(C)=O)[C@@]14O[C@@]3(C)COC(=O)c1cccnc1CC[C@H](C)C(=O)O[C@@H]([C@H](OC(C)=O)[C@@H]2OC(C)=O)[C@]4(C)O,inactive,–,–
CC(=O)OC[C@]12[C@H](OC(C)=O)[C@H](OC(C)=O)[C@@H]3[C@@H](OC(C)=O)[C@@]14O[C@@]3(C)COC(=O)c1cccnc1CCC(C)(OC(=O)c1ccoc1)C(=O)O[C@@H]([C@H](OC(=O)c1ccccc1)[C@@H]2OC(C)=O)[C@]4(C)O (stereo not given in full),inactive,–,–
CC(=O)OC[C@]12[C@H](OC(C)=O)C(=O)[C@@H]3[C@@H](OC(C)=O)[C@@]14O[C@@]3(C)COC(=O)c1cccnc1CCC(C)(OC(C)=O)C(=O)O[C@@H]([C@H](OC(=O)c1ccoc1)[C@@H]2OC(C)=O)[C@]4(C)O (stereo not given in full),inactive,–,–
CC(=O)OC[C@]12[C@H](OC(C)=O)[C@H](OC(C)=O)[C@@H]3[C@@H](OC(C)=O)[C@@]14O[C@@]3(C)COC(=O)c1cccnc1C(C)C(C)C(=O)O[C@@H]([C@H](OC(C)=O)[C@@H]2OC(C)=O)[C@]4(C)O (stereo not given in full),inactive,–,–
CC(=O)OC[C@]12[C@H](OC(C)=O)[C@H](OC(C)=O)[C@@H]3[C@@H](OC(C)=O)[C@@]14O[C@@]3(C)COC(=O)c1cnccc1C(C)C(C)C(=O)O[C@@H]([C@H](OC(C)=O)[C@@H]2OC(C)=O)[C@]4(C)O (stereo not given in full),inactive,–,–
CC(=O)OC[C@]12[C@H](OC(C)=O)[C@H](OC(C)=O)[C@@H]3[C@@H](OC(C)=O)[C@@]14O[C@@]3(C)COC(=O)c1cccnc1CCC(C)(O)C(=O)O[C@@H]([C@H](OC(=O)c1ccco1)[C@@H]2OC(C)=O)[C@]4(C)O (stereo not given in full),inactive,–,–
CC(=O)OC[C@]12[C@H](OC(C)=O)[C@H](OC(=O)c3cccnc3)[C@@H]3[C@@H](OC(C)=O)[C@@]14O[C@@]3(C)COC(=O)c1cnccc1C(C)C(C)C(=O)O[C@@H]([C@H](OC(C)=O)[C@@H]2OC(C)=O)[C@]4(C)O (stereo not given in full),inactive,–,–
Nc1nc2c(ncn2COCCO)c(=O)[nH]1 [ACYCLOVIR],–,60.6%,66.3%
CC(=O)OC[C@]12[C@H](OC(C)=O)[C@H](OC(C)=O)[C@@H]3[C@@H](OC(=O)c4ccccc4)[C@@]14O[C@@]3(C)COC(=O)c1cccnc1C(C)C(C)C(=O)O[C@@H]([C@H](OC(C)=O)[C@@H]2OC(C)=O)[C@]4(C)O (stereo not given in full),–,–,22.3%

# Source: ChEMBL document CHEMBL1949540, “Dihydroagarofuran derivatives from the dried roots of Tripterygium wilfordii” (2012)
